The results in this text go back to PubChem BioAssay AID871 (The Scripps Research Institute Molecular Screening Center, 2007).

Molecules are shown by their SMILES. The whole screen tested about 190,000 compounds, of which about 1,800 (0.95%) were called active. Many of the other results were omitted from the sample, so actives are more common in it than they were. Unmarked numbers belong to inactive results.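 Rule for the calls: active = activation above the screen-wide mean of compound activation plus 3 SD (cut at about 130% in these data); inactive = the rest.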

The nature of the experiment: IL-6 driven STAT3 reporter potentiators, primary screen, U3A cells, luciferase, luminescence, MLSCN library (AID 871).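 Note: 0% = background luminescence of wells with medium and substrate only.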 As to conditions: IL-6 STAT3-luciferase reporter, at 5.6 µM, active compounds read high, 100% = signal with IL-6 EC80 alone. The method, boiled down:
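Material: STAT3-luciferase reporter U3A cells; Probe or stimulus: IL-6 (33 ng/mL); Incubation: compound pre-incubation 1 h before IL-6, then 6 h stimulation at 37 °C; Technique: luminescence from STAT3-driven luciferase reporter; Evaluation: % activation versus median of IL-6-stimulated wells; Controls: IL-6-only high control.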
Background: Reporter assays use an easily measured gene product as a stand-in for the process of interest.
Regarding `CCOC(=O)N1CCN(CC(=O)Nc2ccc(F)cc2)CC1`, the activation (% of control) was 108%.
The same measure for `COc1cccc(C(=O)Nc2ccc(N3CCCC3)cc2)c1`: 90.1%.
On to `CCCCC(=O)Nc1nc(C)c(-c2csc(Nc3ccc(Cl)cc3)n2)s1`, for which the activation (% of control) is 149% (active).
For the compound `CCOc1cc(N2CCOCC2)c(OCC)cc1NC(=O)c1cc(C)nc2ccccc12`, the activation (% of control) was 93.6%.
As to `NC(=O)CSc1c[nH]c2ccccc12`, the activation (% of control) was 143% (active).
The same measure for `c1ccc(C2c3[nH]c4ccccc4c3CCN2Cc2cccn2-c2cccnc2)nc1` (stereo unspecified): 94%; for `COc1ccc2nc(Nc3nc4cc5c(cc4s3)OCCO5)sc2c1`: 93.3%; for `COc1ccc(/C=C(\NC(=O)c2ccc(OC)c(OC)c2)C(=O)NCCc2c[nH]c3ccccc23)cc1`: 112%.
As to `O=C1c2ccccc2NC(c2ccccc2O)N1NS(=O)(=O)c1ccccc1` (stereo unspecified), the activation (% of control) is 101%.
The same measure for `C=CCn1c(-c2ccccc2OCC)n[nH]c1=S`: 158% (active); for `COc1ccccc1CC(=O)Nc1ccc([N+](=O)[O-])cc1OC`: 99.8%.
Next, `COc1ccc(CC(=O)N[C@@H](CCSC)c2nc3ccccc3[nH]2)cc1`: 96.5%; `O=C(CCc1ccc(S(=O)(=O)N2CCOCC2)cc1)Nc1ccc2ccccc2c1`: 104%.
Turning to `Cc1cc(O)cc(O)c1C(=O)Cc1cnn(-c2ccccc2)c1`, the activation (% of control) was 92.8%.
With `Cc1c(Cl)cnc(NC(=O)COC(=O)c2ccc(S(=O)(=O)NCc3ccco3)cc2)c1Cl`, the activation (% of control) was 103%.
Take `CSc1ccccc1C(=O)NCc1ccccc1`: the activation (% of control) is 108%.
Take `Fc1ccc(CSc2nnc(-c3cc4c(s3)-c3ccccc3CC4)o2)cc1`: the activation (% of control) was 117%.
Next, `O=C(/C(=C/c1cccc(Cl)c1)c1nc2ccccc2[nH]1)c1ccccc1`: 98.5%.
Take `CCCCCCC(=O)Nc1nc(C)c(-c2csc(Nc3cc(Cl)ccc3OC)n2)s1`: the activation (% of control) is 105%.
On to `CC12CN(NC(=O)c3ccc(Cl)cc3)C3(C#N)CC1CCC23C` (stereo unspecified), for which the activation (% of control) was 104%.
Consider `O=C(NC(Cc1c[nH]c2ccccc12)C(=O)O)/C(=C/c1ccco1)NC(=O)c1ccccc1` (stereo unspecified), for which the activation (% of control) is 107%.
With `Cc1cccc(C(=O)Nc2nnc(Cc3c[nH]c4ccccc34)s2)c1`, the activation (% of control) is 157% (active).
The same measure for `CCOC(=O)CC(=O)CSc1nc(-c2ccccc2)cc(-c2ccc(Cl)cc2)c1C#N`: 98.1%; for `Cn1c(-c2ccc(F)cc2)cnc1SCC(=O)NCc1ccco1`: 101%; for `CN(C)c1ccc(C=C2C(=O)OC3(CCCC3)OC2=O)cc1`: 103%.
Next, `CCNCc1cc2cc(C)ccc2[nH]c1=O`: 139% (active); `CN(NC(=O)c1ccccc1F)c1nc(C(F)(F)F)nc2ccccc12`: 115%.
Take `COc1ccccc1-c1nnc(SCC(=O)Nc2cc(C)on2)o1`: the activation (% of control) was 91%.
For the compound `C/C(=N\NC(=O)CSc1nc2ccccc2c(=O)n1-c1ccccc1C)c1cccs1`, the activation (% of control) was 105%.
The same measure for `O=C(NCCCO)/C(=C\C=C\c1ccccc1)NC(=O)c1ccccc1Cl`: 101%; for `O=C(Cc1c[nH]c2ccccc12)OCCOC(=O)Cc1c[nH]c2ccccc12`: 136% (active); for `COc1ccc2c(CC(=O)OCC(=O)Nc3ccccc3[N+](=O)[O-])coc2c1`: 110%.
As for `CCN1CCN(c2ccc(NC(=O)c3cnccn3)cc2)CC1`, the activation (% of control) is 100%.
The same measure for `COc1ccc(C(=O)ON=C2c3ccccc3-c3ccccc32)cc1OC`: 107%; for `CC(C)CCN1C(=O)c2ccc(C(=O)Nc3cccc(S(N)(=O)=O)c3)cc2C1=O`: 93.1%.
Next, `Cc1cccc(N(CC(=O)N=Nc2c(O)[nH]c3ccccc23)S(C)(=O)=O)c1C`: 140% (active); `CN1CCN(c2ccc(S(=O)(=O)Nc3ccccc3)cc2[N+](=O)[O-])CC1`: 79.1%; `Cc1ccc(OCc2n[nH]c(=S)n2-c2ccccc2)cc1`: 105%.
Consider `CCOC(=O)CN(C)Cc1c[nH]c2ccccc12`, for which the activation (% of control) is 137% (active).
For the compound `O=[N+]([O-])c1cccc(Nc2c3ccccc3nc3ccccc23)c1`, the activation (% of control) is 109%.
Next, `Cc1ccc(-c2csc(NNC(=O)c3ccccc3)n2)cc1`: 101%.
Next, `Cc1ccc(C2=NN(C)c3nc4ccccc4n3C2)cc1`: 170% (active); `Cc1ccn(-c2cccc(-n3ccc(C)n3)n2)n1`: 93.6%; `COC(=O)/C(C#N)=C/c1occc1C`: 94.2%.
Next, `Cc1sc2ncnc(Sc3nc4ccccc4s3)c2c1C`: 135% (active); `O=C(C1=C(O)C(=O)N(Cc2ccccc2)C1c1cccnc1)c1ccco1` (stereo unspecified): 100%; `CC(NC(=O)COC(=O)C1CCN(S(=O)(=O)c2ccccc2C(F)(F)F)CC1)c1ccccc1` (stereo unspecified): 106%.
Regarding `COCCCNc1nc2c(-c3cccc(C(F)(F)F)c3)nnn2c2ccccc12`, the activation (% of control) is 147% (active).
As to `COc1ccc([N+](=O)[O-])cc1NC(=O)C(C)OC(=O)C1c2ccccc2Oc2ccccc21` (stereo unspecified), the activation (% of control) is 106%.
Next, `N#Cc1c(C(F)(F)F)cc(-c2ccc(Cl)cc2)nc1SCC(=O)O`: 142% (active); `N#CCSc1nn(-c2ccc(F)cc2)c(=S)s1`: 103%; `Fc1ccc2nc(Nc3nc4c(s3)CCCC4)sc2c1`: 147% (active).
The same measure for `O=C(O)CCCCc1nc2ccccc2s1`: 94.9%.
Turning to `CC(C)(C)C(=O)N(Cc1ccccc1)c1ccccn1`, the activation (% of control) is 106%.
For `CC(=O)OCc1cc2cc(C)ccc2[nH]c1=O`, the activation (% of control) is 103%.
Next, `COc1ccc(-c2cc(C(=O)NCc3ccco3)no2)cc1OC`: 101%; `COc1cccc(-n2cc(C(=O)O)c3ccccc3c2=O)c1`: 98.5%; `Cc1ccc(C(=O)N/C(=C/c2ccco2)C(=O)NCCc2c[nH]c3ccccc23)cc1C`: 134% (active).
For `Cc1csc2ncc(C(=O)N(Cc3ccccc3)c3ccccn3)c(=O)n12`, the activation (% of control) was 144% (active).
For the compound `NC1=NC(=O)C(Cc2cccc(Cl)c2Cl)S1` (stereo unspecified), the activation (% of control) is 98.2%.
The same measure for `COc1cccc(C2c3[nH]c4ccccc4c3CCN2Cc2cccc(C)n2)c1` (stereo unspecified): 126%.
The same measure for `O=C(COc1ccccc1Cl)Nc1ccc(C(=O)c2ccc(C(=O)O)cc2)cc1`: 85.3%; for `COc1ccc(NC(=O)ON=C2c3ccccc3-c3ccccc32)cc1`: 152% (active).
Next, `Cc1ccccc1CC1(CO)CCCN(Cc2ccc3c(c2)OCCO3)C1` (stereo unspecified): 93.5%.
For `Cc1ccc(S(=O)(=O)c2ccc(Cl)cc2)cc1S(=O)(=O)NC(C(=O)O)C(C)C` (stereo unspecified), the activation (% of control) is 102%.
With `Cc1nc(C)c(C(=O)Nc2cccc(C)c2C)o1`, the activation (% of control) was 105%.
Regarding `CC(C)C(=O)Nc1cccc(NC(=O)c2ccc([N+](=O)[O-])cc2Cl)c1`, the activation (% of control) is 106%.
Next, `Oc1c(C=Nc2cccc3nsnc23)ccc2ccccc12`: 144% (active); `CC(C)(C)N(Cc1ccccc1)C(=O)COC(=O)CCc1c[nH]c2ccccc12`: 87.1%; `COc1ccccc1NC(=O)CCCc1c[nH]c2ccccc12`: 88.8%.
On to `CCn1c(SCC(=O)N/N=C/C=C/c2ccccc2[N+](=O)[O-])nnc1-c1ccccc1`, for which the activation (% of control) is 138% (active).
`CCS(=O)(=O)N1CCC(C(=O)N2CCN(c3ccccc3)CC2)CC1`: the activation (% of control) was 103%.
The same measure for `Cc1ccnc(NS(=O)(=O)c2ccc(NC(=O)c3ccc(S(=O)(=O)N4CCOCC4)cc3)cc2)n1`: 100%; for `COc1ccccc1CCNC(=O)CSc1nnc2ccc(-c3cccnc3)nn12`: 101%; for `COc1ccc(/C=C(/CC(=O)Nc2ccc(C)cc2)c2nc3ccccc3s2)cc1`: 103%.
Consider `Cc1ccc(Nc2nc(-c3sc(NC(=O)c4ccccc4)nc3C)cs2)cc1`, for which the activation (% of control) was 138% (active).
The same measure for `COc1cc(NS(=O)(=O)c2ccc(NC(=O)c3ccc(S(=O)(=O)N4CCCCC4)cc3)cc2)ncn1`: 97.5%; for `CCN(CCn1cccn1)C(=O)CC1C(=O)NCCN1Cc1cccc(OC)c1OC` (stereo unspecified): 106%.
As to `CSc1nc(N(C)NC(=O)c2cccc(C)c2)c2ccccc2n1`, the activation (% of control) is 139% (active).
Next, `COc1cccc(NC(=O)C(Sc2nnnn2C)c2ccccc2)c1` (stereo unspecified): 88.9%.
The same measure for `Cc1c(C(=O)CN2CCOCC2)[nH]c2ccccc12`: 121%; for `Cc1ccc(NC(=O)c2cc([N+](=O)[O-])ccc2Cl)c(O)c1`: 138% (active); for `COc1cc(NC(=S)NCc2ccco2)c(OC)cc1Cl`: 95.6%.
Regarding `CCOc1ccc(N=Cc2c(O)n(-c3cccc(C)n3)c(=O)c3ccccc23)cc1`, the activation (% of control) was 78.3%.
Next, `CCCCn1c(=O)c(C(C)=O)c(O)c2ccccc21`: 106%.
Next, `CCN(CC)CCN(C(=O)c1ccc(N2C(=O)CCC2=O)cc1)c1nc2cc3c(cc2s1)OCO3`: 107%; `c1ccc(-c2nnc(SCc3nc4ccccc4[nH]3)o2)cc1`: 109%.
For the compound `COC(=O)Cc1c(O)ccn(Cc2cccc(C(F)(F)F)c2)c1=O`, the activation (% of control) was 99.8%.
Next, `COc1ccccc1-c1nnc(NC(=O)c2cccc(N3C(=O)CCC3=O)c2)o1`: 116%; `COC(=O)c1ccc(CSc2nc3ccccc3c(=O)n2-c2cccc(OC)c2)o1`: 101%.
For `CCC(C)C(=O)Nc1cc([N+](=O)[O-])ccc1Cl` (stereo unspecified), the activation (% of control) was 103%.
Next, `O=C(CSc1nnc(-c2c[nH]c3ccccc23)o1)c1ccccc1`: 106%.
On to `O=C(/C=C/c1ccccc1[N+](=O)[O-])NCC1CCCO1` (stereo unspecified), for which the activation (% of control) is 97.5%.
Consider `O=C(CSc1ccccc1F)NC1CCS(=O)(=O)C1` (stereo unspecified), for which the activation (% of control) was 95.7%.
With `O=C(Nc1ccc2cn[nH]c2c1)c1ccc(S(=O)(=O)N2CCOCC2)cc1`, the activation (% of control) was 135% (active).
With `CSc1ccccc1NC(=O)c1cc(C2CC2)on1`, the activation (% of control) was 122%.
For `COc1ccccc1N1CCN(C(=O)CSc2nnc(-c3ccoc3C)o2)CC1`, the activation (% of control) was 93.7%.
Next, `CSc1ncnc2sc(C)c(C)c12`: 91.1%; `CCOC(=O)c1c(/N=C/c2cc(C)ccc2O)sc2c1CCC2`: 99.7%; `O=C(CN1CCN(c2ccc(Cl)cc2)CC1)NCc1cccs1`: 99%.
`Cn1cccc1-c1nc2ccccc2n1C`: the activation (% of control) was 89.2%.
